Screening data: PubChem, several laboratories
Only some compounds are listed: those with a hit (about 1.9% of all), similar ones and a draw of the others.
Scp-1 inhibitor = inhibitors of human Scp-1 phosphatase | Recombinant Scp1, phosphopeptide, malachite green phosphate absorbance | inhibition, % at 20 µM | 340,000 tested, 0.88% active;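 active = inhibition above about 50% at 20 µM, limit read from the data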;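 note: plate controls were DMSO wells with enzyme for no effect and wells lacking enzyme for full effect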
Target sequence (Q9GZU7 76-261 limits assumed): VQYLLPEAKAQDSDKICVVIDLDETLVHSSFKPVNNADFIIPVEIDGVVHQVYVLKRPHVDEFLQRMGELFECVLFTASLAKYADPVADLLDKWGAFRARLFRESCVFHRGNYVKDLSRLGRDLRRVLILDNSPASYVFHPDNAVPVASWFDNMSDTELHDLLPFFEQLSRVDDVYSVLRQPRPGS
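Incubation: 45 min enzyme reaction at room temperature / System: truncated SCP-1 phosphatase (76-261aa) / Reagent: Phospho 17-mer peptide substrate / Buffer or medium: Acidic Tris acetate buffer with magnesium and detergent / Signal: absorbance at 630 nm / Doses: one concentration, 20 µM, with 1.0% DMSO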
PP1 counter = blocks human PP1-alpha phosphatase, a PP5 counter-screen. P62136. purified PP1alpha, OMFP fluorescence. 320,000 tested, 0.9% active. inhibition, % at 6.7 µM;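 active = inhibition above the mean inhibition of all tested compounds plus 3 SD, computed separately for each screening campaign, cut at about 15% in these data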
Target sequence (P62136 whole entry, looked up): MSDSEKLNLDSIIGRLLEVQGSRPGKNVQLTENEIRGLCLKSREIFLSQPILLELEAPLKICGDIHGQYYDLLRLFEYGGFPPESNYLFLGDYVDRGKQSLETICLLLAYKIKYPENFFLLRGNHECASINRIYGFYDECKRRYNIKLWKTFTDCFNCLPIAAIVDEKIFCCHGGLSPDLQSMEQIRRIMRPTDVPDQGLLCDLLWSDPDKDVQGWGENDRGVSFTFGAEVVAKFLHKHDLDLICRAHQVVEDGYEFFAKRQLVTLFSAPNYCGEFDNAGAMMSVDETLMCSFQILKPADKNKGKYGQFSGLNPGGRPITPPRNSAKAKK
STEP block = blocks human striatal-enriched tyrosine phosphatase | P54829 | recombinant STEP, OMFP fluorogenic substrate, fluorescence | inhibition, % at 20 µM | 360,000 tested, 0.25% active | AID 588621;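 active = inhibition at 20 µM, scaled per plate between control wells, above about 37%, limit read from the data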;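 note: 0% = DMSO with enzyme and substrate and 100% = substrate only without enzyme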
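System: isolated STEP enzyme; schedule: 20 min enzyme reaction at room temperature, protected from light; medium: Bis-Tris buffer pH 6.0, 2.5 mM DTT, 0.005% Tween 20; signal: fluorescence, 480/540 nm; dosing: single compound dose of 20 µM, 1% DMSO final; also added: OMFP substrate, 25 µM final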
LMPTP inh = blocks human LMPTP phosphatase. recombinant LMPTP-A, OMFP fluorogenic substrate, fluorescence intensity. 360,000 tested, 0.22% active. inhibition, % at 20 µM;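 active = compounds that cut the enzyme signal by at least half of the control window in the single-dose screen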;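 note: plate controls were DMSO wells with enzyme plus substrate for no effect and substrate without enzyme for full effect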
Target sequence (P24666 whole entry, looked up): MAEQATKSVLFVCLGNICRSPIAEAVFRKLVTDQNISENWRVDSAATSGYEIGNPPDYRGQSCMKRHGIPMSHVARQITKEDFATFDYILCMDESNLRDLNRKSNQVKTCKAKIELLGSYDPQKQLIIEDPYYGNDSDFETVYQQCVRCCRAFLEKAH
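Test system: LMPTP-A phosphatase enzyme. Amount: LMPTP-A at 0.625 nM final in the reaction. Reagent: OMFP substrate, 400 µM final. Times: 50 min at room temperature. Signal: endpoint fluorescence intensity from OMFP dephosphorylation. Read-out basis: % inhibition. Benchmarks: no-enzyme and uninhibited controls.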
PP5 inh = PP5 (human) phosphatase inhibition; 320,000 tested, 0.18% active; purified PP5c, OMFP substrate fluorescence; inhibition, % at 6.7 µM;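 active = inhibition above the campaign's mean inhibition across all tested compounds plus 3 SD, cut at about 9.5% in these data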;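 note: 0% = DMSO only and 100% = 100 µM cantharidin control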
Scp1 confirm = confirmation of human Scp-1 phosphatase inhibitors | inhibition, % at 20 µM | 2,500 tested, 61% active | recombinant SCP-1 catalytic domain, phosphate release, malachite green absorbance | shares compounds with Scp-1 inhibitor;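 note: plate controls were DMSO with enzyme for no effect and buffer wells lacking enzyme for full effect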
Scp-1 MG ctr = counter-screen for Scp-1 inhibitors: colorimetric interference. shares compounds with Scp-1 inhibitor. Colorimetric interference counterscreen, malachite green absorbance 630 nm. apparent inhibition (interference), % at 20 µM. 2,500 tested, under 10 active. AID 540313;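 note: compounds added after enzyme reaction finished so only phosphate colour detection is probed; plate controls were DMSO wells with completed Scp-1 reaction for no effect and substrate wells lacking enzyme for full effect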
Scp1 DSF = binds human Scp-1, shifting its melting temperature; thermal shift relative to vanadate control, % at 40 µM; shares compounds with Scp-1 inhibitor; Recombinant SCP1, Sypro Orange thermal shift Tm; 1,500 tested, 25% active;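 active = substances whose mean melting-temperature shift, as a percentage of the reference inhibitor's shift, reaches about 5.3%, limit read from the data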;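 note: 0% = Tm of DMSO wells and 100% = Tm with sodium orthovanadate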
Starred values were filed as active, the others as inactive; · = not tested or not shown.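 Rule for the calls, unless noted: active = inhibition of at least 30% at 20 µM; inactive = the rest.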

SMILES | Scp-1 inhibitor | PP1 counter | STEP block | LMPTP inh | PP5 inh | Scp1 confirm | Scp-1 MG ctr | Scp1 DSF
CC(=O)NC(CC(=O)OCC(=O)c1ccc(NC(=O)CC(C)C)cc1)c1ccccc1 (stereo not drawn) | 52* | -1 | 8 | 3 | 0 | 60* | -8 | -4
O=S(=O)(Nc1cc(F)ccc1F)c1cccc2nsnc12 | 4 | 3 | -1 | -2 | 0 | · | · | ·
O=C(Cn1ccc2ccccc2c1=O)NCCC(=O)Nc1cccc(Cl)c1 | -2 | -4 | -1 | 0 | 3 | · | · | ·
CCN1C(=NCc2cc(OC)c(OC)c(OC)c2)N[C@@H](c2ccccc2)C(C(=O)OC)=C1C | 54* | · | 0 | 0 | · | -13 | -13 | ·
Cc1ccc(C)c(OCCn2ccnc2)c1 | 59* | -3 | -3 | 0 | 4 | 39* | -11 | -14
COC(=O)c1cc(NC(=O)Cc2cccs2)cc(C(=O)OC)c1 | 76* | 7 | 21 | 48 | 4 | 65* | -18 | 6.3*
O=C(c1coc(=O)c(Br)c1)N1CCOCC1 | 68* | · | 38 | 13 | · | 60* | -12 | -17
Cc1nn(C)c(C)c1N1C(=O)c2cccc3c(N)ccc(c23)C1=O | -11 | -14 | -150 | -11 | -3 | · | · | ·
CCn1c(/C=C/c2cc[n+](C)cc2)nc2ccccc21 | 102* | -2 | -3 | 0 | -2 | 12 | -8 | ·
c1ccc2c(c1)nc(N1CCCCCC1)c1ccccc12 | 112* | -5 | 0 | 2 | -3 | 97* | -1 | -7
Cc1ccc([N+](=O)[O-])c(OCCn2cnc3ccccc32)c1 | 0 | 2 | -3 | 0 | 1 | · | · | ·
O=C(O)C1=C[C@@H](c2ccccc2)C[C@@H](OCc2ccc(CO)cc2)O1 | 0 | -1 | -1 | -1 | 4 | · | · | ·
C=CCSc1nnc(NC(=O)c2nc(SCC)ncc2Cl)s1 | -13 | 1 | 0 | -1 | 4 | · | · | ·
O=C(/C=C/c1ccco1)NC(=S)Nc1ccccc1N1CCCC1 | -1 | 0 | 3 | 3 | 3 | · | · | ·
Nc1ccc(-c2nc3c(ccc4ccccc43)[nH]2)cc1 | -6 | 0 | 0 | 4 | 4 | · | · | ·
O=C1Nc2ccccc2S/C1=C/c1cccs1 | -4 | 2 | 0 | 0 | 0 | · | · | ·
O=C(O)Cc1ccc(NC(=O)c2ccc3c(c2)C(=O)N(Cc2ccco2)C3=O)cc1 | 69* | 1 | 16 | 3 | 1 | 58* | -16 | 6.8*
COc1ccccc1N1CC(C(=O)Nc2nc(C)cs2)CC1=O (stereo not drawn) | -5 | 1 | -4 | 0 | 4 | · | · | ·
CCCCn1c(SCC(=O)NC(=O)NCc2ccco2)nc2cc(S(N)(=O)=O)ccc21 | 64* | 8 | 2 | 9 | -1 | 58* | -12 | -3
COc1ccc(Br)cc1C(=O)N/N=C/c1ccc([N+](=O)[O-])cc1 | 99* | 0 | 21 | 43 | 2 | 33* | -7 | 2
Cc1noc(C)c1COc1ccc(C(=O)OCC(=O)OC(C)(C)C)cc1 | -1 | 1 | -1 | 0 | 3 | · | · | ·
CCOC(=O)C1=C(C)Nc2ccccc2N/C1=N\S(=O)(=O)c1cc(C(=O)O)ccc1Cl | 50* | 2 | 10 | 7 | 1 | 41* | -19 | -5
N#CC1=C(N)OC2=C(C(=O)CC(c3ccccc3)C2)C1c1ccoc1 (stereo not drawn) | 0 | 1 | 1 | -1 | 2 | · | · | ·
C[N+]1=C(/C=C/Nc2ccccc2Cl)C(C)(C)c2ccccc21 | 99* | 0 | 1 | 0 | 0 | 79* | -15 | -12
CCN(C(=O)C(C)N1C(=O)/C(=C/c2ccco2)SC1=S)C1CCS(=O)(=O)C1 (stereo not drawn) | 36 | -7 | 15 | 4 | -1 | · | · | ·
SMILES | Scp-1 inhibitor | PP1 counter | STEP block | LMPTP inh | PP5 inh | Scp1 confirm | Scp-1 MG ctr | Scp1 DSF
O=C1CCC2(C(=O)O)Sc3ccccc3N12 (stereo not drawn) | 3 | 0 | 1 | -1 | 2 | · | · | ·
CC(/C=C/c1ccccc1F)=N\NC(=O)c1ccc(Cl)cc1 | 52* | -4 | -2 | 0 | 2 | -14 | -14 | ·
CCCCCC[N+](C)(C)CCSSCC[N+](C)(C)CCCCCC | -7 | -6 | -2 | -1 | -1 | · | · | ·
Cc1c(CCCN)c2ccccc2n1Cc1ccccc1 | 6 | 2 | 0 | 0 | 4 | · | · | ·
CC(=O)Nc1ccc(/C(C)=N/Nc2nc(Nc3ccccc3)nc(N3CCOCC3)n2)cc1 | -1 | -4 | 0 | -3 | -1 | · | · | ·
Cc1ccc(C(=O)O)cc1NC(=S)NC(=O)c1ccc(COc2ccccc2)cc1 | 50* | 4 | 9 | 2 | 1 | 37* | -26 | -8
O=C(CSc1nnc2c(n1)[nH]c1ccc(F)cc12)Nc1ccccc1F | 4 | -1 | -2 | 0 | 1 | · | · | ·
Cn1c(SCC(=O)NCc2ccco2)nnc1-c1ccc(S(=O)(=O)N2CCOCC2)cc1 | 65* | 0 | 2 | 0 | 1 | 49* | -17 | -4
Cc1cc(C(=O)O)cc(S(=O)(=O)NNC(=O)c2cccs2)c1C | 53* | 0 | 2 | -1 | -1 | -7 | -13 | ·
CCOC(=O)C1=C(C)N=c2s/c(=C\c3ccc(C(=O)O)cc3)c(=O)n2C1c1ccc(OC)cc1OC (stereo not drawn) | 73* | 1 | 6 | 1 | 1 | 72* | -7 | 6.9*
CCOc1nc(Nc2ccc(OC)cc2)nc(N2CCOCC2)n1 | -4 | 2 | -3 | 0 | 0 | · | · | ·
NS(=O)(=O)c1ccc(CCNC(=O)Cc2ccc(S(=O)(=O)N3CCCC3)s2)cc1 | 76* | 0 | 6 | 4 | 2 | 74* | -14 | 0
O=C(CCNS(=O)(=O)c1cccc(Cl)c1)OCC(=O)N1CCN(C(=O)c2ccco2)CC1 | 17 | -3 | 1 | -1 | 0 | · | · | ·
C=CCSc1nc(C)c(CC(=C)C)c(=O)[nH]1 | -4 | -3 | 8 | -1 | 0 | · | · | ·
CCCc1ccc(C(=O)NNc2ccc(F)cc2)cc1 | -10 | 1 | 4 | 1 | 0 | · | · | ·
COc1ccc(/C=N/NC(=O)c2sccc2C)c2ccccc12 | -14 | -2 | 3 | -2 | 1 | · | · | ·
CCCn1c(=O)c2sccc2n2c(CCCC(=O)NCc3cccnc3)nnc12 | -6 | 2 | -3 | -1 | 0 | · | · | ·
